Shown is part of a subset that was picked to be rich in hits.
UPR XBP1 act – adaptive UPR (XBP1) activation; CHO-XBP1 luciferase reporter, IRE1-XBP1 UPR activation, luminescence; percent of tunicamycin response, DMSO as zero; activation, % at 20 µM; actives 0.33% (n = 330,000);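 active = versus positive control, 20 µM dose yields 30% or more activation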;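 note: 100% = tunicamycin at 10 µg/mL and 0% = DMSO only wells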
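Signal: luciferase luminescence; Assay system: CHO-XBP1 luciferase reporter cells; Amount: one thousand reporter cells per well; Dosing: 20 µM single concentration, DMSO 1%; Benchmarks: high control tunicamycin 10 µg/mL final, low control DMSO vehicle only; Schedule: 6 h compound exposure at 37 °C, 5% CO2; Evaluation: percent activation relative to tunicamycin reference.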
CHOP inh – CHOP inhibition in unfolded protein response | AID 2732 | CHO-K1 CHOP-promoter luciferase, tunicamycin-induced, 15-18 h | inhibition, % at 10 µM | actives 3.8% (n = 220,000);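 active = compounds that reduced the stress-induced luciferase reporter signal by more than about 70% of percent inhibition, limit read from the data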;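 note: 0% = tunicamycin plus vehicle and 100% = wells without tunicamycin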
Dynein transport – blocks dynein driven cargo transport along microtubules. 3617.4 mouse cells, GR-EGFP nuclear translocation imaging; test concentration mostly 20 µM; stimulated with dexamethasone, 1 µM; hits give low values. z-score, hits read low. actives 0.47% (n = 220,000);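 active = plate z-score of nuclear minus cytoplasmic receptor signal below a set negative limit, without overly bright fluorescence or cell loss, cut at about -3.5 in these data, passing the limit was not always enough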;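 note: z-score of nuclear minus cytoplasmic ring GR-EGFP intensity difference per well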
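Also added – dexamethasone, 1.0 µM final · Buffer or medium – tet-free, stripped-serum medium · Schedule – induction 48 h, compound 1 h, agonist 30 min · Detection – formaldehyde fixation, Hoechst nuclear stain, 10x automated fluorescence imaging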
pCIP destab – p/CIP protein destabilization | actives 0.01% (n = 290,000) | F442A p/CIP-EGFP cells, EGFP fluorescence, 16 h | decrease of EGFP signal, % at 10 µM | AID 1984;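 active = EGFP signal decrease of at least 30% at 10 µM or well 3 SD below plate mean, unless failing retest; inactive = the rest, including hits failing retest or dose response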
Beta2AR agonist – activates human beta-2 adrenergic receptor causing internalization | P07550 | Am2.2-beta2AR cells, FAP receptor internalization, flow cytometry | response, % (test concentration not listed) | actives 0.43% (n = 340,000) | AID 504454;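 active = response above a set limit, near 3 SD of response in nonfluorescent compounds, cut at about 42% in these data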
Target sequence (P07550 whole entry, looked up): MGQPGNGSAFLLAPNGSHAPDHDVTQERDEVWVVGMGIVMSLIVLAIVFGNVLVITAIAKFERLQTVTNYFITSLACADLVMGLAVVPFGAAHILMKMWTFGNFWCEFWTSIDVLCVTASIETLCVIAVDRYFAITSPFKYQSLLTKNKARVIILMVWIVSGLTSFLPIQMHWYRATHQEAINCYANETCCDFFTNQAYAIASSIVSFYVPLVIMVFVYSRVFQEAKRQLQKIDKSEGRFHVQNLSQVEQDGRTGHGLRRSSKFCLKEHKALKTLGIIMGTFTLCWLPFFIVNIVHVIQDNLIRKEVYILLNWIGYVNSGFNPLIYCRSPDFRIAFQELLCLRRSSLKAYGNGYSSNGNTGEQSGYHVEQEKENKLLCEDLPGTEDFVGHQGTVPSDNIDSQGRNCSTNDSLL
CHOP UPR activ – activators of apoptotic arm of unfolded protein response (CHOP); actives 0.34% (n = 330,000); activation, % at 10 µM; AID 449763; CHO-CHOP luciferase reporter, UPR activation, luminescence; percent of tunicamycin response over DMSO baseline;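 active = at 10 µM dose, activation of 40% or more, normalized to positive control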;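 note: 100% = tunicamycin at 10 µg/mL and 0% = DMSO alone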
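System: CHO-CHOP luciferase reporter cell line | Buffer or medium: F12 medium containing 10% fetal bovine serum | Doses: One dose, 10 µM in 0.5% DMSO | Times: 6 h compound exposure at 37 °C after overnight seeding | Signal: Luciferase luminescence | Read-out: % activation vs tunicamycin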
CHOP inh conf – confirmation of CHOP induction inhibitors. shares compounds with CHOP inh. CHO-CHOP promoter luciferase reporter, tunicamycin-induced, luminescence. inhibition, % at 10 µM. actives 45% (n = 2,100). AID 504437;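 active = mean of three repeat readings of reporter signal inhibition above a set limit, cut at about 70% in these data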;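 note: 0% = tunicamycin plus vehicle and 100% = wells lacking tunicamycin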
Starred values were filed as active, the others as inactive.

Results for O=C(Nc1ccccc1-c1nc2ccccc2[nH]1)c1sc2ccccc2c1Cl ?
UPR XBP1 act: 6; CHOP inh: 97*; Dynein transport: -0.3; pCIP destab: 2; CHOP UPR activ: 6; CHOP inh conf: 106*

Results for O=[N+]([O-])c1ccc(N=Nc2ncc[nH]2)cc1 ?
UPR XBP1 act: -8; pCIP destab: -39; Beta2AR agonist: -289; CHOP UPR activ: 3

Results for CCC(C)c1ccc(O)c(NC(=O)c2cncc(Br)c2)c1 (stereo unspecified) ?
UPR XBP1 act: 1; CHOP inh: 111*; Dynein transport: 0.82; pCIP destab: -4; Beta2AR agonist: 0; CHOP UPR activ: 1; CHOP inh conf: 82*

Results for CC1CCCN(C(=O)c2ccc(S(=O)(=O)N3CCC(c4nc5ccccc5s4)CC3)cc2)C1 (stereo unspecified) ?
UPR XBP1 act: -4; Dynein transport: -0.3; Beta2AR agonist: -6; CHOP UPR activ: 1

How did COC(=O)C1N[C@@H]([C@@H](NC(=O)COc2ccccc2)C(=O)NCc2ccc(OC)cc2)SC1(C)C (stereo partly specified) do in these assays?
UPR XBP1 act: -2; Beta2AR agonist: 1; CHOP UPR activ: 1

What do the screens show for `CCCc1nc(SCC(=O)c2ccc(OC)cc2)c2c(=O)n(C)c(=O)n(C)c2n1`?
pCIP destab: 3

How did Cc1ccc(NCC(=O)N/N=C/c2cccc(Br)c2)cc1 do in these assays?
UPR XBP1 act: 6; CHOP inh: 4; Dynein transport: 0.36; pCIP destab: -10; Beta2AR agonist: 0; CHOP UPR activ: 0

What do the screens show for `CN(C)c1ccc(/C=C/c2ccc3c4ccccc4ccc3[n+]2-c2ccccc2)cc1`?
CHOP inh: 108*; Dynein transport: -0.72; pCIP destab: -5; Beta2AR agonist: 17; CHOP inh conf: 123*

How did Cc1cc2nc(-c3ccc(SCC(=O)N4CCc5ccccc54)nc3)[nH]c2cc1C do in these assays?
UPR XBP1 act: 10; CHOP inh: 107*; Dynein transport: -0.99; pCIP destab: -6; Beta2AR agonist: 5; CHOP UPR activ: 6; CHOP inh conf: 26

Results for CC(C)c1ccc(CC(C)C2C3=C(CCCC3=O)OC3=C2C(=O)CCC3)cc1 (stereo unspecified) ?
UPR XBP1 act: -5; CHOP inh: 104*; Dynein transport: -1.4; pCIP destab: 1; Beta2AR agonist: -10; CHOP UPR activ: -1; CHOP inh conf: 58

Results for Cc1ccc(NC(=S)N(CCN2CCCCC2)Cc2ccco2)cc1Cl ?
UPR XBP1 act: -4; CHOP inh: 18; Dynein transport: -0.54; pCIP destab: -6; Beta2AR agonist: 3; CHOP UPR activ: -2

How did O=C(N/N=C/c1ccccn1)c1cccc([N+](=O)[O-])c1 do in these assays?
UPR XBP1 act: 1; CHOP inh: 13; Dynein transport: -0.21; pCIP destab: 11; Beta2AR agonist: 5; CHOP UPR activ: 3

What do the screens show for `CCCCCCn1c(=O)c(C(=O)N/N=C/c2cccc(F)c2)c(O)c2ccccc21`?
UPR XBP1 act: 8; CHOP inh: 105*; Dynein transport: -0.76; pCIP destab: 15; Beta2AR agonist: 5; CHOP UPR activ: 14; CHOP inh conf: 100*

How did O=C(Nc1cccc(-c2nc3ccccc3s2)c1)C1=COCCO1 do in these assays?
UPR XBP1 act: 1; CHOP inh: 22; Dynein transport: -0.38; pCIP destab: 3; Beta2AR agonist: -18; CHOP UPR activ: 1

Results for O=C(Cc1ccc(Cl)c(Cl)c1)Nc1ccc2[nH]c(=O)[nH]c2c1 ?
UPR XBP1 act: 0; CHOP inh: 98*; Dynein transport: -0.47; pCIP destab: -4; Beta2AR agonist: -3; CHOP UPR activ: -1; CHOP inh conf: 6

From PubChem BioAssay
